ChEMBL document CHEMBL4602702, “Red-Emitting Dibenzodiazepinone Derivatives as Fluorescent Dualsteric Probes for the Muscarinic Acetylcholine M2 Receptor” (J Med Chem, 2020)
Active and inactive are the calls of the source. The rule behind the calls is not given here.

Key:
[1] = biological target: T1, Muscarinic acetylcholine receptor M2 (Homo sapiens, UniProt P08172); test: (§1) Antagonist activity at human muscarinic M2 receptor expressed in HEK293 cells co-expressing HA-Galphaq/i5 assessed as inhibition of carbachol-induced IP1 accumulation at 37 degree C pre-incubated for 30 mins followed by carbachol addition and measured after 60 mins by HTRF assay; type: functional, cell-based
T1 sequence (P08172 whole entry): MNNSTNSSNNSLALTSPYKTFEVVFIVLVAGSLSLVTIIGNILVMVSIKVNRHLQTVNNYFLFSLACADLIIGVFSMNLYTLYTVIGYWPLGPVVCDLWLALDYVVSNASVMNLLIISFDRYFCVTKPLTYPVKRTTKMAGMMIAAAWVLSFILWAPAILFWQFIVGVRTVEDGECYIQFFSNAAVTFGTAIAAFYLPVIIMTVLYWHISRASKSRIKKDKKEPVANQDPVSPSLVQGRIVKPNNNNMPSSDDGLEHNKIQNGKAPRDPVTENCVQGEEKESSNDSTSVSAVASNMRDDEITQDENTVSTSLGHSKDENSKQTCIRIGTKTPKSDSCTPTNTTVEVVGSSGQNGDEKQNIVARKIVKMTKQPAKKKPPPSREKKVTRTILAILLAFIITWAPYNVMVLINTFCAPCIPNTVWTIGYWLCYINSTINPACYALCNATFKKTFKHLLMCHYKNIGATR

[2] = biological target: T2, Muscarinic acetylcholine receptor M1 (Homo sapiens, UniProt P11229); test: Displacement of [3H]-NMS from human muscarinic M1 receptor stably expressed in CHO-K9 cells by radioligand competitive binding assay; type: cell-based
T2 sequence (P11229 whole entry): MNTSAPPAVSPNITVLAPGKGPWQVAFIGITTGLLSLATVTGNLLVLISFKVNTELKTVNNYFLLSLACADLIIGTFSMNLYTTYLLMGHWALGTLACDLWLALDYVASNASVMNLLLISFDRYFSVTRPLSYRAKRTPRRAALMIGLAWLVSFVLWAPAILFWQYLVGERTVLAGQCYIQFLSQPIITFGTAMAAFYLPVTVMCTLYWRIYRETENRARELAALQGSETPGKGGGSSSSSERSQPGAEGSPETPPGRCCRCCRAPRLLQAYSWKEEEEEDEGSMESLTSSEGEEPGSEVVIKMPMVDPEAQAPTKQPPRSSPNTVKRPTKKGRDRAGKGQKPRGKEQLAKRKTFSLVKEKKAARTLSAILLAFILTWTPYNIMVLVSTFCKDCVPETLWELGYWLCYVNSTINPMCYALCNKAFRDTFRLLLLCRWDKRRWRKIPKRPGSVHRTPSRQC
Method in brief: (§2)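 Equilibrium competition binding at live CHO-hMxR cells with [3H]NMS at M1 0.2, M2 0.2, M3 0.2, M4 0.1, M5 0.3 nM. […] Four-parameter logistic fit converted to pKi; at least three experiments in triplicate (some two).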

[3] = biological target: Muscarinic acetylcholine receptor M3 (Homo sapiens, UniProt P20309); test: Displacement of [3H]-NMS from human muscarinic M3 receptor stably expressed in CHO-K9 cells by radioligand competitive binding assay; type: cell-based; method in brief: as §2
[4] = biological target: T3, Muscarinic acetylcholine receptor M5 (Homo sapiens, UniProt P08912); test: Displacement of [3H]-NMS from human muscarinic M5 receptor stably expressed in CHO-K9 cells by radioligand competitive binding assay; type: cell-based; method in brief: as §2
T3 sequence (P08912 whole entry): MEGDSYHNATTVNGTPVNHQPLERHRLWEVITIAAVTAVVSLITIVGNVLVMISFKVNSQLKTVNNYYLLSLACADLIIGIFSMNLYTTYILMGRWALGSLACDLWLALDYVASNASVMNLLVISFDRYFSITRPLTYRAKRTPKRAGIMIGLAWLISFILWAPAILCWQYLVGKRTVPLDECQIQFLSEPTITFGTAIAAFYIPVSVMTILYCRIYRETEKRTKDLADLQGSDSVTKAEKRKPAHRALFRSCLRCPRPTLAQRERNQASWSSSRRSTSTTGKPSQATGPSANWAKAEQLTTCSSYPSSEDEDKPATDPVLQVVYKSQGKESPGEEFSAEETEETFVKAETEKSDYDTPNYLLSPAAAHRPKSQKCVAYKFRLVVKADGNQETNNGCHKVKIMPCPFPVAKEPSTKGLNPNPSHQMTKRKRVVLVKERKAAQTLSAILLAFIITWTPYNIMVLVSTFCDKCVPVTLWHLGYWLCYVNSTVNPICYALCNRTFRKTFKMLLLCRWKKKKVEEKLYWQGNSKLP

[5] = biological target: T1, Muscarinic acetylcholine receptor M2; test: as §1, with “22” for “37”, “180” for “30”, “further incubated at 37 degree C for 90” for “measured after 60”; type: functional, cell-based
Method in brief: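 HEK-hM2-Gαqi5-HA cells (transient transfection) preincubated with antagonist at 22 °C for 180 min, then carbachol 0.3 μM (≈EC80) added and incubation continued at 37 °C for 90 min. Readout is inhibition of IP1 accumulation as pIC50, mean ± SEM of n independent experiments, each in duplicate.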

[6] = biological target: T4, Muscarinic acetylcholine receptor M2 (Homo sapiens) (UniProt P08172); test: Agonist activity at human muscarinic M2 receptor expressed in HEK293 cells co-expressing HA-Galphaq/i5 assessed as induction of Galphaq/i5-mediated IP1 accumulation by HTRF assay; type: functional, cell-based
T4 sequence (whole entry): T1 sequence (P08172 whole entry)
Method in brief: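 HEK-293 cells transiently co-transfected with hM2R and hybrid Gαqi5-HA, run in agonist mode at 37 °C; IP1 accumulation measured. Carbachol control from 14 independent experiments in duplicate; test ligands from three or four independent experiments in duplicate.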

[7] = biological target: T4, Muscarinic acetylcholine receptor M2 (Homo sapiens); test: Binding affinity to human muscarinic M2 receptor expressed in […] cells assessed as unspecific binding at Kd incubated in dark at 22 degree C for 2 hrs in presence of atropine by FACSCalibur flow cytometric saturation binding study relative to control; type: cell-based
[8] = biological target: T4, Muscarinic acetylcholine receptor M2 (Homo sapiens); test: Binding affinity to human muscarinic M2 receptor expressed in CHO-K9 cells assessed as association rate constant at 22 +/- 1 degree C incubated under shaking condition in dark for 1 to 300 mins by flow cytometric saturation binding study; type: cell-based
[9] = biological target: T4, Muscarinic acetylcholine receptor M2 (Homo sapiens); test: Competitive binding affinity to human muscarinic M2 receptor expressed in CHO-K9 cells assessed as rightward shift of saturation isotherm resulting in Schild regression in presence of increasing concentration of W84 by Schild-like analysis; type: cell-based
Method in brief: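 High-content imaging saturation binding of fluorescent ligand at intact CHO-hM2R cells in the presence of increasing concentrations of the allosteric modulator W84. Rightward shifts (ΔpKd) plotted as log(r−1) vs log[modulator], with r = 10^ΔpKd. Three independent experiments in triplicate.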

[10] = Chemical stability of compound in PBS buffer assessed as retention time at pH 7.4 and 22 degree C measured up to 48 hrs by RP-HPLC analysis; type: physicochemical; settings: pH 7.4, 48 h
Method in brief: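 Fluorescent ligand stability checked in PBS pH 7.4 over 48 h by RP-HPLC on a C18 column with an aqueous TFA/acetonitrile gradient, oven at 25 °C, detection at 220 nm.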

[11] = biological target: T4, Muscarinic acetylcholine receptor M2 (Homo sapiens); test: Binding affinity to human muscarinic M2 receptor expressed in CHO-K9 cells assessed as increase in intracellular fluorescence intensity at 30 nM incubated for 45 mins by confocal microscopy

Muscarinic acetylcholine receptor M3, sequence (P20309 whole entry): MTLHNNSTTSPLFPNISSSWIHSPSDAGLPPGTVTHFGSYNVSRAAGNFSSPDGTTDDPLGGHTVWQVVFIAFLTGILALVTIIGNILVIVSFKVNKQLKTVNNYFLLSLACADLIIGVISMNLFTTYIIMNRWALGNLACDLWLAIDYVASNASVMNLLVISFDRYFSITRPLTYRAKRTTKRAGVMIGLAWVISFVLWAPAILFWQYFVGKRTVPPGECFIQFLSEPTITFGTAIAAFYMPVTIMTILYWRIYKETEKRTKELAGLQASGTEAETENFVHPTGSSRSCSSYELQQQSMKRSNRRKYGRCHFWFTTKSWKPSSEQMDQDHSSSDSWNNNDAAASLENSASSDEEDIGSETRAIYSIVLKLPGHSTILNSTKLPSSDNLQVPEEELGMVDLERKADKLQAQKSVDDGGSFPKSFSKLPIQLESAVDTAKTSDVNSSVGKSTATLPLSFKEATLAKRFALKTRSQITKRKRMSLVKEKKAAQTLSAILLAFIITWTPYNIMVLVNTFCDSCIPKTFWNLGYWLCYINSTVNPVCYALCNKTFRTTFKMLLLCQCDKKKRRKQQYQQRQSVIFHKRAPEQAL

IC50 [1] [nM]	Ki [2] [nM]	Ki [3] [nM]	Ki [4] [nM]	IC50 [5] [nM]	Activity [6]	Activity [7] [%]	K [8] [M⁻¹ s⁻¹]	Activity [9]	Retention_time [10] [min]	Activity [11]	Structure (SMILES)
355	5.25	155	166	57.5	inactive	10	61700	Active	10.3	Active	CC1(C)C(/C=C/C=C/C=C2/N(CCCCCC(=O)NCCNC(=O)CCc3cn(CCCCC4CCN(CC(=O)N5c6ccccc6NC(=O)c6ccccc65)CC4)cn3)c3ccc(S(=O)(=O)O)cc3C2(C)C)=[N+](CCCCS(=O)(=O)[O-])c2ccccc21.O=C(O)C(F)(F)F
224	2.88	81.3	135	38.9	inactive	10	158000	Active	18.2	Active	CC1(C)C(/C=C/C=C/C=C2/N(CCCCCC(=O)NCCN3CCN(CCCCC4CCN(CC(=O)N5c6ccccc6NC(=O)c6ccccc65)CC4)CC3)c3ccc(S(=O)(=O)O)cc3C2(C)C)=[N+](CCCCS(=O)(=O)[O-])c2ccccc21.O=C(O)C(F)(F)F.O=C(O)C(F)(F)F
24	2.29	75.9	407	17.4	inactive	< 5	81700	Active	10.4	Active	CC1(C)C(/C=C/C=C/C=C2/N(CCCCCC(=O)NCc3cc(C(=O)NCCNC(=O)CCc4cn(CCCCC5CCN(CC(=O)N6c7ccccc7NC(=O)c7ccccc76)CC5)cn4)cc(C(=O)NCCNC(=O)CCc4cn(CCCCC5CCN(CC(=O)N6c7ccccc7NC(=O)c7ccccc76)CC5)cn4)c3)c3ccc(S(=O)(=O)O)cc3C2(C)C)=[N+](CCCCS(=O)(=O)[O-])c2ccccc21.O=C(O)C(F)(F)F.O=C(O)C(F)(F)F.O=C(O)C(F)(F)F
